Assay type in all cases: functional, cell-based
In experiment [1] the test system is A549. As to the kind of experiment: Cytotoxicity against human A549 cells after 72 hrs by SRB assay. The conditions noted are these: A549, 72 h. In outline:
(§1)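 Adherent tumour cells seeded 24 h before treatment, then exposed continuously to a range of compound concentrations for 72 h. Cells were then fixed and stained with sulforhodamine B to read growth, and IC50 values were derived from the concentration series.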
(Sulforhodamine B stains cellular protein and so reports cell mass.)

The subject of experiment [2] is HT-29. As to the kind of experiment: Cytotoxicity against human HT29 cells after 72 hrs by SRB assay. Conditions: HT-29, 72 h. An outline of the steps: as §1
The test system of experiment [3] is K562. The experiment can be described thus: Cytotoxicity against human K562 cells after 72 hrs by SRB assay. The conditions noted are these: K562, 72 h.

Where only a bound is given, the exact number is not on record here.

Consider `COC[C@H]1C(=O)[C@]23C[C@H]1C[C@H](OC(C)=O)[C@H]2[C@@]12CO[C@@]3(O)[C@@H](O)[C@@H]1C(C)(C)CC[C@@H]2O` [PARVIFOLINE J], for which the IC50 in experiment [1], in experiment [2] and in experiment [3] was more than 100 µM each time.

For the compound `C=C1C(=O)[C@]23C[C@H]1[C@@H](O)C=C2[C@@]12CO[C@@]3(O)[C@@H](O)[C@@H]1C(C)(C)CC[C@@H]2O` [PARVIFOLINE F], the half-maximal inhibitory concentration (IC50) in experiment [1], in experiment [2] and in experiment [3] was more than 100 µM each time.

As to `C=C1C(=O)[C@]23C[C@H]1C[C@H](OC(C)=O)[C@H]2[C@@]12CO[C@@]3(O)[C@@H](O)[C@@H]1C(C)(C)CC[C@@H]2O` [PARVIFOLINE H], the 50% inhibitory concentration (IC50) in experiment [1], in experiment [2] and in experiment [3] was more than 100 µM throughout.

Regarding `C=C1C(=O)[C@]23C[C@H]1CC[C@H]2[C@@]12CO[C@@]3(O)[C@@H](O)[C@@H]1[C@@](C)(CO)CC[C@@H]2O` [PARVIFOLINE C], in experiment [3], it took 13.8 µM to reach half-maximal inhibition (IC50).

As for `C=C1C(=O)[C@]23[C@H](O)[C@H]1CC[C@H]2[C@@]12CO[C@@]3(O)[C@@H](O)[C@@H]1[C@@](C)(CO)CC[C@@H]2O` [PARVIFOLINE D], the IC50 in experiment [1], in experiment [2] and in experiment [3] was more than 100 µM throughout.

For `C=C1[C@@H]2C[C@@H](OC(C)=O)[C@H]3[C@@]45CO[C@@](O)(C(=O)[C@@H]4C(C)(C)CC[C@@H]5OC(C)=O)[C@]3(C2)[C@@H]1OC(C)=O` [PARVIFOLINE G], the IC50 in experiment [1], in experiment [2] and in experiment [3] was more than 100 µM each time.

In the case of `C=C1C(=O)[C@]23C[C@H]1C[C@H](O)[C@H]2[C@@]12CO[C@@]3(O)[C@@H](O)[C@@H]1C(C)(C)CC[C@@H]2OC(C)=O` [PARVIFOLINE I], the IC50 in experiment [1], in experiment [2] and in experiment [3] was more than 100 µM throughout.

What is called IC50 is the midpoint of a concentration-inhibition curve. A lower IC50 goes with greater potency in that assay.

For the origin of these results see ChEMBL document CHEMBL1157325, “7alpha,20-epoxy-ent-kauranoids from Isodon parvifolius” (J Nat Prod, 2006).
